Shown are actives, neighbours in structure and some others; about 4.9% of the full set was active somewhere.
STAT3 inh-1 = STAT3 signaling inhibition. U3A cells, IL-6 STAT3-luciferase reporter, luminescence; host cell line lacks STAT1. inhibition, % at 5.5 µM. 0.89% of 190,000 active;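 active = inhibition above the mean inhibition across all screened compounds plus 3 SD, cut at about 44% in these data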;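 also: 0% = DMSO only wells and 100% = 100 µM nifuroxazide control wells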
STAT1 blocker = reduces IFN-gamma driven STAT1 reporter signal; NIH 3T3 STAT1-luciferase reporter, luminescence; inhibition, % at 5.5 µM; 0.35% of 200,000 active; AID 920;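 active = inhibition above a set limit, the mean inhibition across all tested compounds plus 3 SD, cut at about 34% in these data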;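 also: 0% = IFN-gamma with DMSO and 100% = IFN-gamma with 300 µM nifuroxazide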
STAT1 act = activators of IFN-gamma induced STAT1 signaling. NIH 3T3 STAT1-luciferase reporter, luminescence; 100% = IFN-gamma alone, no compound. activation (% of control), % at 5.5 µM. 2.6% of 200,000 active;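 active = activation above the screen-wide mean activation plus 3 SD, cut at about 130% in these data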;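 also: raw ratio to IFN-gamma control signal so 100% means no change and 0% no light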
NF-kB expr up = NF-kB expression increase, human neuronal cells; NF-kB reporter expression; active compounds read high; fold change at 12.5 µM; AID 1239; 1.6% of 190,000 active; in the data active = fold change above about 3.3
APP 5'UTR act = APP 5'UTR luciferase reporter activation; 1% of 190,000 active; AID 1276; SH-SY5Y APP 5'UTR luciferase reporter, luminescence; zero percent = DMSO vehicle wells; activation, % at 2 µM;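 active = activation above a set limit, based on mean plus 3 SD of controls, cut at about 140% in these data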
STAT3 activator = increases IL-6 driven STAT3 reporter signal. U3A cells, IL-6 STAT3-luciferase reporter, luminescence; 100% = signal with IL-6 EC80 alone. activation (% of control), % at 5.6 µM. 0.91% of 190,000 active;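 active = activation above the screen-wide mean of compound activation plus 3 SD, cut at about 130% in these data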;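 also: 0% = background luminescence of wells with medium and substrate only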
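System – human U3A cells carrying STAT3-luciferase construct · Probe or stimulus – Interleukin-6, 33 ng/mL · Schedule – compound 1 h, then IL-6 6 h at 37 °C · Signal – luminescence from STAT3-driven luciferase reporter · Evaluation – percent of IL-6-only median luminescence · Benchmarks – IL-6-only high control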
STAT3 inh-2 = confirmation of STAT3 signaling inhibitors; shares compounds with STAT3 inh-1; U3A cells, IL-6 STAT3 luciferase reporter, luminescence; cell line lacks STAT1; inhibition, % at 5.7 µM; 45% of 1,200 active; AID 1265;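 active = inhibition above the hit cutoff computed for the primary STAT3 screen, cut at about 44% in these data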;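 also: 0% = IL-6 plus DMSO and 100% = IL-6 plus nifuroxazide control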
NFkB inh STAT3ct = counter-screen for STAT3 inhibitors: NF-kappaB inhibition; shares compounds with STAT3 inh-1; HEK293T NF-kB luciferase reporter, TNF-alpha induced; inhibition, % at 5.7 µM; 36% of 1,200 active;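 active = inhibition above the mean of solvent-only control wells plus 3 SD, cutoff set per campaign, cut at about 13% in these data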;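 also: 0% = TNF-alpha with DMSO and 100% = TNF-alpha with MG high control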
STAT1 inh STAT3c = inhibits STAT1, counter-screen to STAT3 inhibitors | shares compounds with STAT3 inh-1 | inhibition, % at 5.7 µM | AID 1317 | NIH 3T3 STAT1-luciferase reporter, IFN-gamma induced, luminescence | 27% of 1,200 active;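 active = inhibition above the mean plus 3 SD of solvent-only control wells, limit set per screening run, cut at about 16% in these data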;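 also: 0% = DMSO with IFN-gamma and 100% = nifuroxazide control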
STAT1 act conf = STAT1 activation, confirmation assay | NIH 3T3 STAT1-luciferase reporter, IFN-gamma potentiation, luminescence; 100% = IFN-gamma EC80 alone, no compound | AID 1262 | 97% of 1,200 active | activation (% of control), % at 5.7 µM | shares compounds with STAT1 act;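 active = activation above a set limit carried over from the earlier primary STAT1 screen, cut at about 140% in these data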;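 also: simple ratio to median IFN-gamma plus DMSO wells so 0% means no light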
NFkB act = activates NF-kappaB, counter-screen to STAT1 activators | shares compounds with STAT1 act | HEK293T NF-kB luciferase reporter, TNF-alpha stimulated, luminescence; 100% = TNF-alpha with vehicle only | activation (% of control), % at 5.7 µM | 43% of 1,200 active | AID 1306;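 active = activation above the mean of solvent-only control wells plus 3 SD, set per campaign, cut at about 130% in these data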;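 also: TNF-alpha given at a submaximal dose yielding about 80% of full reporter signal; values are well signal over median control so 100% means no change and 0% no light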
STAT3 act 2 = counter-screen for STAT1 activators: human STAT3 activation | U3A cells STAT3-luciferase reporter, IL-6, luminescence; cells lack STAT1; 100 = IL-6 alone, no compound effect | 46% of 1,200 active | shares compounds with STAT1 act | activation (% of control), % at 5.7 µM;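 active = activation above the solvent-only control well mean plus 3 SD, set per plate batch, cut at about 110% in these data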;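 also: 0% = no luminescence and 100% = median IL-6 plus DMSO wells; higher means more STAT3 reporter activation so hits are non-selective activators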
Numbers without * were called inactive; x = no result shown.

SMILES | STAT3 inh-1 | STAT1 blocker | STAT1 act | NF-kB expr up | APP 5'UTR act | STAT3 activator | STAT3 inh-2 | NFkB inh STAT3ct | STAT1 inh STAT3c | others
CC(=O)c1ccc(N2CCN(C(=S)Nc3ccc(Oc4ccccc4)cc3)CC2)cc1 | 78* | 18 | 83 | 0.68 | 4 | 36 | 61* | 20* | 12
Oc1ccccc1Nc1nc(NCC2CCCO2)c2ccccc2n1 (stereo not drawn) | 50* | 4 | 96 | 0.72 | -5 | 64 | 33 | -7 | 0
Cc1ccc(C(=O)C(c2ccccc2)N2Cc3ccccc3C2=N)cc1 (stereo not drawn) | 0 | -7 | 106 | 1.4 | -13 | 100 | x | x | x
CCCCc1ccc(Nc2ncnc3nc[nH]c23)cc1 | 52* | 8 | 93 | 2.9 | 100 | 63 | 41 | -18 | 2
O=c1c2c(nc3cc(-c4ccc(F)cc4)[nH]n13)CCCC2 | 53* | -84 | 177* | 3.4* | 168* | 56 | 19 | -27 | -133 | STAT1 act conf=240*;NFkB act=115;STAT3 act 2=93
CNC(=S)N1CCN=C1Nc1nc(C)cc(C)n1 | 12 | 1 | 98 | 1.3 | -15 | 95 | x | x | x
COc1ccc2nc(Nc3ccccc3)sc2c1 | 19 | -55 | 151* | 8.1* | 111 | 86 | x | x | x | STAT1 act conf=200*;NFkB act=138*;STAT3 act 2=99
C/C(CCc1ccc2c(c1)OCO2)=N\N=C1\NC(=O)CC(C(=O)Nc2ccc(Cl)cc2)S1 (stereo not drawn) | 9 | -1 | 101 | 1.4 | -7 | 101 | x | x | x
Cc1ccc(-c2nc3cc(NC(=O)C(C)C)ccc3o2)cc1C | 61* | -106 | 195* | 0.98 | 160* | 50 | 14 | -32 | -203 | STAT1 act conf=272*;NFkB act=93;STAT3 act 2=73
CCOC(=O)c1cnc2c(-c3ccccc3)c(C)nn2c1N | 11 | -15 | 113 | 1.4 | -6 | 91 | x | x | x
COc1ccc(-n2ncc3c(NC(C)C)ncnc32)cc1 | 56* | -56 | 151* | 4* | 151* | 55 | 14 | -39 | -146 | STAT1 act conf=246*;NFkB act=109;STAT3 act 2=96
O=C(Nc1cccc(-c2cnc3ccccc3n2)c1)c1ccco1 | 8 | -29 | 126 | 0.64 | x | 96 | x | x | x
Oc1ccc(Nc2nc(N3CCCC3)c3ccccc3n2)cc1 | 6 | -16 | 115 | 0.47 | -8 | 99 | x | x | x
c1ccc2c(c1)Cn1c-2nc2ccccc21 | 40 | -64 | 158* | 4.7* | 76 | 68 | x | x | x | STAT1 act conf=189*;NFkB act=129;STAT3 act 2=95
COC(=O)C1=C(C)OC(N)=C(C#N)C1c1cc2cc(C)ccc2nc1Cl (stereo not drawn) | 8 | 5 | 94 | 1.3 | -2 | 97 | x | x | x
COc1ccc(/C=N/Nc2cc(OC)ncn2)cc1 | 51* | -59 | 152* | 6.8* | 203* | 59 | 3 | -25 | -139 | STAT1 act conf=228*;NFkB act=98;STAT3 act 2=84
Cc1ccc2nc(SCC(=O)c3c(N)n(C)c(=O)n(C)c3=O)[nH]c2c1 | 8 | 6 | 94 | 0.89 | 3 | 94 | x | x | x
COc1ccc(C(=O)C2CCCN(C(=O)c3ccc4cc[nH]c4c3)C2)c(C)c1 (stereo not drawn) | 1 | -2 | 100 | 1.1 | 3 | 101 | x | x | x
CCCCCCCCCCSc1n[nH]c(N)n1 | -4 | 1 | 101 | 1.3 | 4 | 101 | x | x | x
O=C(N/N=C/C1CC=CCC1)c1ccc(O)cc1O (stereo not drawn) | 8 | 7 | 94 | 1.6 | 47 | 94 | x | x | x
Cc1cc2n(n1)SC(Nc1ccccc1)N2 (stereo not drawn) | 19 | -6 | 105 | 1.2 | 7 | 91 | x | x | x
O=C(Nc1ccc(S(=O)(=O)Nc2ccc(F)cc2)cc1)c1ccc(CN2CCOCC2)cc1 | 80* | 6 | 92 | 0.61 | -15 | 35 | 84* | 30* | 14
Cc1csc(NC(=O)C2COc3ccccc3O2)n1 (stereo not drawn) | 57* | -57 | 160* | 2.8 | 149* | 53 | 36 | -21 | -96 | STAT1 act conf=198*;NFkB act=105;STAT3 act 2=78
COc1ccc2c(=O)c(-c3ccc4c(c3)OCO4)coc2c1 | 55* | -70 | 164* | 4.3* | 192* | 52 | 26 | -12 | -104 | STAT1 act conf=217*;NFkB act=97;STAT3 act 2=80
COc1ccccc1N1C(=O)C(Cl)=C(Nc2ccccc2O)C1=O | -20 | -10 | 108 | 1.6 | 23 | 118 | x | x | x
SMILES | STAT3 inh-1 | STAT1 blocker | STAT1 act | NF-kB expr up | APP 5'UTR act | STAT3 activator | STAT3 inh-2 | NFkB inh STAT3ct | STAT1 inh STAT3c | others
O=S(=O)(c1ccc(-c2csc(-c3cccnc3)n2)cc1)N1CCOCC1 | 20 | -4 | 103 | 1.4 | 0 | 85 | x | x | x
Cc1cnc(NC(=O)c2sc3ccccc3c2Cl)s1 | 64* | -65 | 159* | 4.6* | 107 | 46 | 15 | 24* | -50 | STAT1 act conf=172*;NFkB act=71;STAT3 act 2=79
CCN1CCCc2cc(CN(CCN3CCOCC3)C(=S)Nc3ccc(C)cc3)ccc21 | 2 | -2 | 100 | 1.1 | 12 | 106 | x | x | x
COc1ccc(-c2csc(C3=C(O)CN(CCCN4CCCC4=O)C3=N)n2)cc1OC | 0 | 12 | 87 | 0.92 | 41 | 105 | x | x | x
c1ccc2sc(NN=C3CCCCCC3)nc2c1 | 75* | 34* | 66 | 2.9 | 149* | 40 | 38 | 7 | -83
COc1ccc(CCC(=O)N2CCc3ccccc32)cc1 | 20 | -36 | 133* | 2.2 | 37 | 84 | x | x | x
COc1ccc(C(=O)N=c2nc3ccccn3s2)cc1 | 57* | -91 | 182* | 1.4 | 117 | 55 | 16 | -40 | -189 | STAT1 act conf=313*;NFkB act=120;STAT3 act 2=94
COc1ccc([N+](=O)[O-])cc1N(CC(=O)NCCC1=CCCCC1)S(C)(=O)=O | -11 | -9 | 108 | 1.1 | 7 | 107 | x | x | x
Cc1ccc(N=Cc2ccc(N(C)C)cc2)cc1 | 1 | 0 | 100 | 1.2 | -4 | 103 | x | x | x
